Series [1] has as its system TCF/LEF reporter activity. The series can be described thus: TCF/LEF luciferase reporter assay, COLO-320DM. Format: cell-based, human. The following applies: 30 h. In short, it runs like this:
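Cells were transfected with TCF reporter vectors (including pTcf7wt-luc), then exposed to test compound for 30 h and luciferase activity was read. Comparison was by Tukey-Kramer test against pTcf7wt-luc-transfected DMSO-treated cells.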
For orientation: In a reporter assay the amount or activity of a reporter protein is the signal.

The next series deals with RKO cells. The series can be described thus: BrdU assay. Format: cell-based, human. As to conditions: 48 h. In short, it runs like this:
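Cells were kept in DMEM with 10% FBS, treated for 48 h, then assayed for BrdU incorporation. DNA synthesis was compared with DMSO-treated (basal) cells by Tukey-Kramer test. Experiments were repeated at least twice; representative data are shown with standard deviation.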
On the technique in general: Incorporation of labelled thymidine or its analogues reports DNA synthesis.

Series [2] has as its system tankyrase, Axin1/2, β-catenin. The series can be described thus: Western blot analysis of pharmacodynamic biomarkers in COLO-320DM cells. In kind it is cell-based, human. The following applies: 16 h. The essentials:
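Cells cultured in RPMI-1640 with 10% heat-inactivated FBS were treated for 16 h. Whole cell lysates were then analysed by western blot.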

Series [3] concerns TCF/LEF reporter activity. The series can be described thus: TCF/LEF luciferase reporter assay, L-Wnt3A-stimulated HEK293T. Format: cell-based. The following applies: 30 h. In short, it runs like this: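 HEK293T cells were transfected with TCF luciferase reporters. Conditioned medium from L or L‐Wnt3A cells, prepared per the ATCC protocol, was added together with test compound, and luciferase was read after 30 h. Comparison was by Tukey-Kramer test against pTcf7wt-luc-transfected DMSO controls.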

Another series has as its system COLO-320DM cells. The series can be described thus: BrdU assay. Format: cell-based, human. As to conditions: 48 h. In short, it runs like this:
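Cells were grown in RPMI-1640 with 10% heat-inactivated FBS and exposed to test compound for 48 h before BrdU incorporation was measured. Tukey-Kramer comparison was against DMSO-treated cells. Experiments were repeated at least twice; representative results are shown with standard deviation.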

Series [4] concerns non-phosphorylated (active) β-catenin. The series can be described thus: Immunofluorescence staining of active β-catenin in COLO-320DM cells. Format: cell-based, human. As to conditions: 1 μmol/L, 16 h, DMSO 100%. The essentials: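 Cells were exposed to 1 μmol/L test compound for 16 h, then immunostained with anti-non-phosphorylated β-catenin antibody (D13A1, 1:500) and counterstained with DAPI. Fluorescence images were quantified, and intensity was expressed relative to DMSO-treated cells (100%).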

For series [5] the following is noted: 21-day oral dosage in mice ref 22; cited from earlier work.

In the case of `O=C(c1cc(Cc2n[nH]c(=O)c3ccccc23)ccc1F)N1CCN(C(=O)C2CC2)CC1` [olaparib], the TCF/LEF reporter activity entry in series [1] was “no effect”. The figures for the “DNA synthesis (BrdU)” value in the series with RKO cells, in the series on COLO-320DM cells (10 μmol/L) and with COLO-320DM cells (concentrations up to 3 μmol/L) were “resistant”, “marginally inhibited” and “no effects”, respectively. In the series on RKO cells (10 μmol/L), the “DNA synthesis (BrdU) relative to basal level” value is “half”. Also, the “Tankyrase, Axin1/2 and β-catenin protein levels (western blot)” value in series [2] is “did not affect”. Also, the TCF/LEF luciferase activity entry in series [3] is “only marginally inhibited”. The “Immunofluorescence intensity of active β-catenin” value in series [4] is 106%.
For the compound `COc1ccc(C2(CNC(=O)c3ccc(NC(=O)c4ccco4)cc3)CCOCC2)cc1` [JW55], in series [5], the “Body weight and small intestine histology in mice” value was “no body weight alterations or histological changes in the small intestine”.

(Values after publication PMC6272098 (Cancer Science, 2018).)
